These results are taken from ChEMBL document CHEMBL3808289, “Discovery of a Selective Series of Inhibitors of Plasmodium falciparum HDACs” (ACS Med Chem Lett, 2016).

Data set [1] concerns Plasmodium falciparum 3D7. The data set can be described thus: Inhibition of recombinant Plasmodium falciparum 3D7 Flag-tagged HDAC1 Y301H mutant assessed as loss of enzyme activity. In a few lines: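 The Y301H mutant is a putative catalytic-site mutant of PfHDAC1. It was expressed as a Flag-fusion in insect or mammalian cells and purified on anti-Flag affinity gel. Deacetylase activity was measured in vitro with fluorogenic substrates, alongside wild-type PfHDAC1.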

The next data set relates to HDAC1. The data set can be described thus: Selectivity index, ratio of IC50 for HDAC1 in human HeLa cells to EC50 for Plasmodium falciparum 3D7 infected human erythrocytes. The format is toxicity, cell-based. As to conditions: read-out: Ratio IC50/EC50.
A further data set has as its system Plasma. The data set can be described thus: Drug uptake in NMRI mouse plasma at 10 mg/kg, po. The format is ADME, organism-based. The settings on record: in vivo.
Data set [2] can be described thus: Clearance in NMRI mouse plasma. In kind it is ADME, organism-based.
Data set [3] in a line: Inhibition of class 1 histone deacetylase in human HeLa cells using FLUOR DE LYS as fluorescent substrate after 4 hrs by spectrophotometry. The format is cell-based. In a few lines:
(§1)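 Cell-based read-outs (parasite growth in erythrocytes; class I HDAC activity in HeLa) were run with multiple repetitions of each assay to limit variability.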

The target in another data set is Histone deacetylase 1 (Homo sapiens, UniProt Q13547). The data set can be described thus: Inhibition of recombinant human His-tagged HDAC1 expressed in insect cells preincubated for 10 mins followed by addition of FLUOR DE LYS as fluorescent substrate measured after 1 hr by spectrophotometry.
Sequence of Histone deacetylase 1 (Q13547 whole entry): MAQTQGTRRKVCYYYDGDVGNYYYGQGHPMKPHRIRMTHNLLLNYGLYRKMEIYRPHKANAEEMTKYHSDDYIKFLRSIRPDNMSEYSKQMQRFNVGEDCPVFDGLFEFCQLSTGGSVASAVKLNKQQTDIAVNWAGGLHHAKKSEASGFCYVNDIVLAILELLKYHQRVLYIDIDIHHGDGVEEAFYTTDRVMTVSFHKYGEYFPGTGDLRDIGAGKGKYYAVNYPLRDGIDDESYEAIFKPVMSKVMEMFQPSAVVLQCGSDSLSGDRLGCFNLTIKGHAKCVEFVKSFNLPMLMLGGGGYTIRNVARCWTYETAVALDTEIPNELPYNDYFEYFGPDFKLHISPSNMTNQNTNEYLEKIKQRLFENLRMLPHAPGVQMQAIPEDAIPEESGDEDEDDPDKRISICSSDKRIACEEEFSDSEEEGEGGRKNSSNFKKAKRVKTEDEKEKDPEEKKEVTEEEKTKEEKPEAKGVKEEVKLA
Another data set relates to Plasmodium falciparum. Kind of data set: Antimalarial activity against Plasmodium falciparum 3D7 infected human erythrocytes assessed as parasite growth inhibition after 72 hrs by spectrophotometry. In kind it is functional, organism-based. The settings on record: 3D7, 72 h. An outline of the steps: as §1
Data set [4] can be described thus: Oral bioavailability in NMRI mouse at 10 mg/kg. In kind it is ADME, organism-based. The settings on record: in vivo.
A short description of data set [5]: Clearance in NMRI mouse plasma 2 mg/kg, iv by LC-MS/MS analysis. In kind it is ADME, organism-based.

Activity calls are given as the source filed them. The calls are words filed in the database; no cut-off is given here.

For the molecule `CCC(=O)CCCCC[C@H](NC(=O)C1CN(C)C1)c1ncc(-c2cc3ccccc3nc2OC)[nH]1`, the inhibition result in data set [1] was “inactive”.
On to `CNC(=O)CCCCC[C@H](NC(=O)C12CCN(CC1)CC2)c1ncc(-c2ccc3ccccc3c2)[nH]1`, for which the selectivity ratio with HDAC1 amounted to 12. In the data set with Plasma, the Drug uptake result is listed as “Not Active”. Moreover, the clearance – broadly, the volume of plasma or blood freed of the substance per unit of time – in data set [2] came to 60 mL/min/kg. Also, the IC50 – broadly, the concentration needed to halve the response being measured – in data set [3] amounted to 3770 nM; on Histone deacetylase 1, 340 nM. Moreover, the EC50 – broadly, the concentration giving half of the maximal effect – with Plasmodium falciparum is 310 nM.
`CNC(=O)CCCCC[C@H](NC(=O)c1cncs1)c1ncc(-c2cc3ccccc3[nH]c2=O)[nH]1`: the selectivity ratio in the data set with HDAC1 is over 54. The IC50 was over 25000 nM in data set [3] and over 2500 nM at Histone deacetylase 1. Also, the concentration giving a half-maximal response (EC50) in the data set with Plasmodium falciparum is 500 nM.
For `CNC(=O)CCCCC[C@H](NC(=O)c1cncs1)c1ncc(-c2ccc3[nH]cnc3c2)[nH]1`, the selectivity ratio with HDAC1 is over 2.1. Besides, the concentration for half-maximal inhibition (IC50) in [3] was over 25000 nM; on Histone deacetylase 1, over 2500 nM. The EC50 in the data set with Plasmodium falciparum was found to be 12000 nM.
On to `CNC(=O)CCCCC[C@H](NC(=O)c1cncs1)c1ncc(-c2ccc3[nH]ncc3c2)[nH]1`, for which the selectivity ratio in the data set with HDAC1 is 12. The figures for the IC50 (in data set [3]; on Histone deacetylase 1) were 7630 nM and 2120 nM, respectively. In the data set on Plasmodium falciparum, the EC50 came to 630 nM.
For `CCC(=O)CCCCC[C@H](NC(=O)C12CCN(CC1)CC2)c1ncc(-c2ccc3ccccc3c2)[nH]1`, the selectivity ratio in the data set with HDAC1 amounted to 2.5. The concentration for half-maximal inhibition (IC50) in data set [3] was 94 nM; on Histone deacetylase 1, 1.4 nM. Also, the EC50 in the data set on Plasmodium falciparum turned out to be 38 nM.
For `CNC(=O)CCCCC[C@H](NC(=O)c1cncs1)c1ncc(-c2ccc3cc(OC)ncc3c2)[nH]1`, the selectivity ratio in the data set on HDAC1 was determined as 14. The IC50 was determined as 1370 nM in data set [3] and 390 nM on Histone deacetylase 1. Moreover, the 50% effective concentration (EC50) with Plasmodium falciparum was 100 nM.
Turning to `CNC(=O)CCCCC[C@H](NC(=O)Cn1ccnn1)c1ncc(-c2cc3ccccc3nc2OC)[nH]1`, the selectivity ratio in the data set on HDAC1 is 3.8. The bioavailability (in general, dose-corrected exposure relative to a reference, in per cent) in data set [4] is 20%. Further, the IC50 was determined as 6650 nM in data set [3] and 1760 nM on Histone deacetylase 1. For the same molecule, the EC50 in the data set with Plasmodium falciparum turned out to be 1760 nM.
As to `CNC(=O)CCCCC[C@H](NC(=O)c1cncs1)c1ncc(-c2ccc3ccccc3c2C)[nH]1`, in the data set with HDAC1, the selectivity ratio was over 1. Moreover, the IC50 is over 25000 nM in data set [3] and 23900 nM on Histone deacetylase 1. For the same molecule, the EC50 in the data set on Plasmodium falciparum was 23700 nM.
As for `CNC(=O)CCCCC[C@H](NC(=O)c1cncs1)c1ncc(-c2ccc3cccnc3c2)[nH]1`, in the data set with HDAC1, the selectivity ratio was over 6.6. For the same molecule, the IC50 in [3] is over 25000 nM; at Histone deacetylase 1 it was over 5000 nM. For the same molecule, in the data set on Plasmodium falciparum, the concentration giving a half-maximal response (EC50) is 3810 nM.
The matching figures for `CNC(=O)CCCCC[C@H](NC(=O)c1cncs1)c1ncc(-c2ccc3ccncc3c2)[nH]1`: 18, 4750 nM, 600 nM and 270 nM.
For `CNC(=O)CCCCC[C@H](NC(=O)c1cncs1)c1ncc(-c2cc3ccccc3nc2OC)[nH]1`, the bioavailability in [4] was 10%. In data set [3], this molecule registered an IC50 of 890 nM. The EC50 in the data set on Plasmodium falciparum amounted to 570 nM.
Turning to `CNC(=O)CCCCC[C@H](NC(=O)c1cncs1)c1ncc(-c2ccc3ccnc(OC)c3c2)[nH]1`, in the data set on HDAC1, the selectivity ratio amounted to 4.1. In addition, the half-inhibitory concentration (IC50) in data set [3] stood at 20100 nM; at Histone deacetylase 1, 2620 nM. Also, in the data set with Plasmodium falciparum, the EC50 was 4860 nM.
As to `CNC(=O)CCCCC[C@H](NC(=O)c1cncs1)c1ncc(-c2ccc3cc(C(F)(F)F)ncc3c2)[nH]1`, the selectivity ratio in the data set with HDAC1 came out at 20. Besides, the IC50 in [3] was 2040 nM; on Histone deacetylase 1, 290 nM. The half-maximal effective concentration (EC50) in the data set with Plasmodium falciparum was 100 nM.
As to `CNC(=O)CCCCC[C@H](NC(=O)c1cncs1)c1ncc(-c2cccc3cccnc23)[nH]1`, the selectivity ratio in the data set on HDAC1 is over 3. For the same molecule, the IC50 in data set [3] is over 25000 nM; on Histone deacetylase 1 it was over 2500 nM. The 50% effective concentration (EC50) in the data set on Plasmodium falciparum stood at 8280 nM.
In the case of `CNC(=O)CCCCC[C@H](NC(=O)c1cncs1)c1ncc(-c2ccc(-n3cccn3)cc2)[nH]1`, the selectivity ratio with HDAC1 came out at 23. Further, the IC50 amounted to 20500 nM in data set [3] and 2490 nM on Histone deacetylase 1. In addition, the EC50 with Plasmodium falciparum was 900 nM.
In the case of `CNC(=O)CCCCC[C@H](NC(=O)c1cncs1)c1ncc(-c2ccc3[nH]ccc3c2)[nH]1`, in the data set on HDAC1, the selectivity ratio amounted to 19. The results for the concentration for half-maximal inhibition (IC50) (in data set [3]; at Histone deacetylase 1) were 6330 nM and 1280 nM, respectively. The concentration giving a half-maximal response (EC50) with Plasmodium falciparum turned out to be 330 nM.
Consider `CNC(=O)CCCCC[C@H](NC(=O)c1cncs1)c1ncc(-c2ccc(-c3ccccc3)cc2)[nH]1`, for which the selectivity ratio with HDAC1 was over 3.3. Further, the IC50 in data set [3] is over 25000 nM; at Histone deacetylase 1 it was over 5000 nM. Moreover, the EC50 in the data set on Plasmodium falciparum came to 7570 nM.
Taken in the same sequence, the figures for `CNC(=O)CCCCC[C@H](NC(=O)c1cncs1)c1ncc(-c2ccc3[nH]nnc3c2)[nH]1` were over 2.5, over 25000 nM, over 5000 nM and 10000 nM.
Taken in the same sequence, the figures for `CNC(=O)CCCCC[C@H](NC(=O)c1cncs1)c1ncc(-c2ccc3ccccc3c2)[nH]1` were 5.7, 1700 nM, 320 nM and 300 nM.
With `CNC(=O)CCCCC[C@H](NC(=O)C12CCN(CC1)CC2)c1ncc(-c2cc3ccccc3nc2OC)[nH]1`, the selectivity ratio in the data set on HDAC1 came out at 4.7. Further, the Drug uptake entry in the data set on Plasma is on record as “Not Active”. The molecule also returned a clearance in data set [5] of 10 mL/min/kg. Besides, the IC50 in [3] turned out to be 2450 nM; at Histone deacetylase 1, 250 nM. Also, in the data set with Plasmodium falciparum, the EC50 was 520 nM.
For the molecule `CNC(=O)CCCCC[C@H](NC(=O)c1cncs1)c1ncc(-c2ccc(-c3cscn3)cc2)[nH]1`, the selectivity ratio in the data set on HDAC1 worked out at 14. Besides, the IC50 in data set [3] was determined as 8130 nM; on Histone deacetylase 1, 2160 nM. The concentration for a half-maximal effect (EC50) in the data set with Plasmodium falciparum worked out at 570 nM.
